Sampled rows, rich in hits. Any-hit rate of the full collection: about 1.7%.
STEP block – STEP phosphatase inhibitors, primary screen, biochemical, fluorescence intensity, uHTS; Tyrosine-protein phosphatase non-receptor type 5 (Homo sapiens), P54829; recombinant STEP, OMFP fluorogenic substrate; inhibition, % at 20 µM; actives 0.25% (n = 360,000); AID 588621, 2011;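 active = inhibition at 20 µM, scaled per plate between control wells, above about 37%, limit read from the data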;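 note: 0% = DMSO with enzyme and substrate and 100% = substrate only without enzyme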
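Material: STEP (striatal-enriched tyrosine phosphatase) enzyme, cell-free | Medium: 50 mM Bis-Tris pH 6.0 with 2.5 mM DTT and 0.005% Tween 20 | Read-out: Percent inhibition scaled to no-enzyme and uninhibited-enzyme controls, plate-pattern corrected | Signal: Fluorescence read at 480 nm ex / 540 nm em | Times: 20 min reaction, room temperature, in the dark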
LMPTP inh – LMPTP phosphatase inhibitors, primary screen, biochemical, fluorescence intensity, uHTS. actives 0.22% (n = 360,000). Low molecular weight phosphotyrosine protein phosphatase (Homo sapiens), P24666. recombinant LMPTP-A, OMFP fluorogenic substrate. inhibition, % at 20 µM;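 active = compounds that cut the enzyme signal by at least half of the control window in the single-dose screen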;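 note: plate controls were DMSO wells with enzyme plus substrate for no effect and substrate without enzyme for full effect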
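Test system: LMPTP-A, protein tyrosine phosphatase of low molecular weight; Input: 0.625 nM enzyme; Incubation: 50 min dark incubation at room temperature; Signal: endpoint fluorescence intensity from OMFP dephosphorylation; Read-out basis: % inhibition versus control wells.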
DNMT1 block – human DNMT1 methyltransferase inhibitors, primary screen, biochemical, molecular beacon, fluorescence, HinP1I cleavage, uHTS; actives 0.83% (n = 360,000); inhibition (reported as % activation of signal), % at 10 µM; DNA (cytosine-5)-methyltransferase 1 (Homo sapiens), P26358; AID 588458, 2011; in the data active = inhibition above about 50%
SUMO1-SIM PPI – modulators of SUMO1 protein-protein interactions, primary screen, biochemical, uHTS; inhibition, % at 20 µM; AID 602429, 2012; SUMO1 binding to a labelled peptide, TR-FRET, 1 h; actives 0.33% (n = 360,000); in the data active = inhibition above about 37%
Scp-1 inhibitor – Scp-1 phosphatase inhibitors, primary screen, biochemical, colorimetric, uHTS. Carboxy-terminal domain RNA polymerase II polypeptide A small phosphatase 1 (Homo …. inhibition, % at 20 µM. actives 0.88% (n = 340,000). Recombinant Scp1, phosphopeptide, malachite green phosphate absorbance;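 active = inhibition above about 50% at 20 µM, limit read from the data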;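 note: plate controls were DMSO wells with enzyme for no effect and wells lacking enzyme for full effect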
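Material: truncated SCP-1 phosphatase (76-261aa) / Buffer or medium: 50 mM Tris acetate pH 5.5, 0.005% Tween-20, 10 mM MgCl2 / Compound dosing: one concentration, 20 µM, with 1.0% DMSO / Incubation: 45 min room-temperature reaction, 5 min colour, 30 min stabiliser / Detection: colorimetric free-phosphate detection, absorbance 630 nm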
Scp1 confirm – Scp-1 phosphatase inhibitors, retest, confirmation, biochemical, colorimetric, single concentration; actives 61% (n = 2,500); inhibition, % at 20 µM; recombinant SCP-1 catalytic domain, phosphate release, malachite green absorbance; shares compounds with Scp-1 inhibitor;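 note: plate controls were DMSO with enzyme for no effect and buffer wells lacking enzyme for full effect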
Scp-1 MG ctr – colorimetric readout interference by compounds, confirmation, artefact control for Scp-1 inhibitor project, biochemical, single concentration | 2,500 tested, under 10 active | shares compounds with Scp-1 inhibitor | apparent inhibition (interference), % at 20 µM | Colorimetric interference counterscreen, malachite green absorbance 630 nm;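 note: compounds added after enzyme reaction finished so only phosphate colour detection is probed; plate controls were DMSO wells with completed Scp-1 reaction for no effect and substrate wells lacking enzyme for full effect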
Scp-1 Tm shift – Scp-1 binding by thermal shift, confirmation, orthogonal assay for Scp-1 inhibitor project, biophysical, differential scanning fluorimetry; shares compounds with Scp-1 inhibitor; Recombinant SCP1, Sypro Orange thermal shift Tm; thermal shift relative to vanadate control, % at 40 µM; actives 25% (n = 1,500); AID 540329, 2011;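 active = substances whose mean melting-temperature shift, as a percentage of the reference inhibitor's shift, reaches about 5.3%, limit read from the data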;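 note: 0% = Tm of DMSO wells and 100% = Tm with sodium orthovanadate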
Starred values were filed as active, the others as inactive; ! = repeats disagree.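 Rule for the calls, unless noted: active = inhibition of at least 30% at 20 µM; inactive = the rest.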

What do the screens show for `C[C@H](CO)N1C[C@H](C)[C@@H](CN(C)C(=O)Nc2ccc(C(F)(F)F)cc2)Oc2ccc(NS(=O)(=O)c3cn(C)cn3)cc2C1=O`?
STEP block: 0; LMPTP inh: 1; DNMT1 block: 9; SUMO1-SIM PPI: 2; Scp-1 inhibitor: 73*; Scp1 confirm: -15; Scp-1 MG ctr: -19

Results for CCOC(=O)c1cc(C(=O)c2cc(Cl)ccc2O)coc1=N ?
STEP block: -1; LMPTP inh: 1; DNMT1 block: -7; SUMO1-SIM PPI: -1; Scp-1 inhibitor: -8

What do the screens show for `O=C(Cn1cnc2c(nnn2-c2cccc(Cl)c2)c1=O)NCc1ccccc1`?
STEP block: 8; LMPTP inh: 33; DNMT1 block: 34; SUMO1-SIM PPI: 7; Scp-1 inhibitor: 53*; Scp1 confirm: 62*; Scp-1 MG ctr: -18; Scp-1 Tm shift: -5

What do the screens show for `COc1cc(Cl)c(C)cc1NC(=O)COC(=O)C1CC1C` (centres undefined)?
STEP block: -2; LMPTP inh: 1; DNMT1 block: 23; SUMO1-SIM PPI: -2; Scp-1 inhibitor: 1

How did NC(=O)CC(NC(=O)c1ccc(Br)cc1)c1ccc(N2CCN(c3ccccn3)CC2)c([N+](=O)[O-])c1 (centres undefined) do in these assays?
STEP block: 2; LMPTP inh: 0; DNMT1 block: -3; SUMO1-SIM PPI: -13; Scp-1 inhibitor: -2

Results for CCOC(=O)c1ccc2c(c1)n(CC)c(/C=C/Nc1ccccc1)[n+]2CC ?
STEP block: -3; LMPTP inh: -1; DNMT1 block: 5; SUMO1-SIM PPI: -3; Scp-1 inhibitor: 62*; Scp1 confirm: -10; Scp-1 MG ctr: -11

Results for COc1ccc(NS(=O)(=O)c2cccc(C(=O)NNC(=O)CNC(=O)c3cccc(C)c3)c2)cc1 ?
STEP block: -2; LMPTP inh: 0; DNMT1 block: -1; SUMO1-SIM PPI: 0; Scp-1 inhibitor: -8

What do the screens show for `CC(C)Oc1ccc(C(=O)Nc2ccc(N3CCN(C(=O)c4ccco4)CC3)cc2)cc1`?
STEP block: 1; LMPTP inh: -1; DNMT1 block: -4; SUMO1-SIM PPI: 8; Scp-1 inhibitor: -10

What do the screens show for `O=C(NCCc1nc2ccccc2[nH]1)c1ccc(Br)o1`?
STEP block: 1; LMPTP inh: 1; DNMT1 block: -2; SUMO1-SIM PPI: 2; Scp-1 inhibitor: 61*; Scp1 confirm: -2; Scp-1 MG ctr: -11

Results for Cc1ccc(S(=O)(=O)NCC(=O)N(CC(=O)NCc2ccco2)Cc2ccccc2)cc1 ?
STEP block: 0; LMPTP inh: 0; DNMT1 block: -1; SUMO1-SIM PPI: 2; Scp-1 inhibitor: -7

How did Cc1cccc(NC(=O)CN2C(=O)N/C(=C\c3ccccc3OCc3ccc(C(=O)O)cc3)C2=O)c1 do in these assays?
STEP block: 18; LMPTP inh: 6; DNMT1 block: 0; SUMO1-SIM PPI: -18; Scp-1 inhibitor: 85*; Scp1 confirm: 74*; Scp-1 MG ctr: -18; Scp-1 Tm shift: -10

Results for COC(=O)c1cc(O)cc(OC)c1C(=O)c1c(O)cc(C)cc1O ?
STEP block: -2; LMPTP inh: 1; DNMT1 block: -2; SUMO1-SIM PPI: 8; Scp-1 inhibitor: 58*; Scp1 confirm: 31*; Scp-1 MG ctr: -18; Scp-1 Tm shift: 1

Results for Cc1ccn2cc(CCNC(=O)C3CC=CCC3C(=O)O)nc2c1 (centres undefined) ?
STEP block: -2; LMPTP inh: -5; DNMT1 block: -1; SUMO1-SIM PPI: -4; Scp-1 inhibitor: 55*; Scp1 confirm: -6; Scp-1 MG ctr: -5

What do the screens show for `N#C/C(=C\c1ccccc1C(=O)O)c1nc2ccccc2[nH]1`?
STEP block: -2; LMPTP inh: 1; DNMT1 block: -2; SUMO1-SIM PPI: -10; Scp-1 inhibitor: -12

Results for Cc1ccc(Cn2c(=N)c(S(=O)(=O)c3ccc(Br)cc3)cc3c(=O)n4ccccc4nc32)cc1 ?
STEP block: 4; LMPTP inh: 2; DNMT1 block: 0; SUMO1-SIM PPI: -1; Scp-1 inhibitor: 9

How did CCCNC(=O)C1(C)CCCN(C(=O)c2ccc3ccccc3c2)C1 (centres undefined) do in these assays?
STEP block: 2; LMPTP inh: -1; DNMT1 block: -3; SUMO1-SIM PPI: -3

Results for CC(C)CNC(=S)N1CCN(C(c2ccccc2)c2ccccc2)CC1 ?
STEP block: 3; LMPTP inh: 1; DNMT1 block: 0; SUMO1-SIM PPI: 1; Scp-1 inhibitor: -8

What do the screens show for `COc1ccc(CCCc2nnc(SCC(=O)Nc3ccc(C)c(C)c3)o2)cc1`?
STEP block: -3; LMPTP inh: 0; DNMT1 block: -1; SUMO1-SIM PPI: 0; Scp-1 inhibitor: 90*; Scp1 confirm: -3; Scp-1 MG ctr: -15

Results for COc1ccccc1NS(=O)(=O)c1ccc2[nH]c(=S)oc2c1 ?
STEP block: -5; LMPTP inh: 1; DNMT1 block: 7; SUMO1-SIM PPI: 12; Scp-1 inhibitor: 59*; Scp1 confirm: -7; Scp-1 MG ctr: -12

What do the screens show for `Cc1ccccc1Nc1nc(=O)c2cc([N+](=O)[O-])ccc2s1`?
STEP block: -1; LMPTP inh: -1; DNMT1 block: 1; SUMO1-SIM PPI: -17; Scp-1 inhibitor: -9

What do the screens show for `Cc1cccc(NC(=S)NC(=O)CC2CC(C)(C)OC2=O)c1` (centres undefined)?
STEP block: -1; LMPTP inh: -1; DNMT1 block: 3; SUMO1-SIM PPI: -1; Scp-1 inhibitor: -6; Scp1 confirm: 1; Scp-1 MG ctr: -3

What do the screens show for `O=c1[nH]n2c(=O)c3c([nH]c2c1N=Nc1cccc(Cl)c1)CCCC3`?
STEP block: 4; LMPTP inh: 5; DNMT1 block: 0; SUMO1-SIM PPI: 5; Scp-1 inhibitor: 95*; Scp1 confirm: 46*; Scp-1 MG ctr: -18; Scp-1 Tm shift: 30*

Screens: PubChem BioAssay, Sanford-Burnham Center for Chemical Genomics
